Results published in ChEMBL document CHEMBL1148485, “Synthesis and biological evaluation of new selective cytotoxic cyclolignans derived from podophyllotoxin” (J Med Chem, 2004).

How the values were obtained:
HeLa [1] = assay: Effect on cell cycle evaluated as proportion of cells in S phase of the cell cycleG2/M at 10E-8 M for 72 hr in HeLa cells; assay type: functional, Homo sapiens
In short: (§1)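 HeLa cells were grown in DMEM with 10% heat-inactivated FCS and 2 mM L-glutamine at 37 °C in 5% CO2. They were exposed to 10^-6 to 10^-8 M for 24, 48 or 72 h. Then (3-5)×10^5 cells were fixed overnight in 70% ethanol at 4 °C, PBS-washed, and given 1 mg/mL RNase A plus 20 µg/mL propidium iodide for 1 h at room temperature. DNA content was read by flow cytometry. Sub-G1 (hypodiploid) % counted as apoptotic. Untreated controls were run in parallel. Representative of three independent experiments.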

HeLa [2] = assay: Effect on cell cycle evaluated as proportion of cells in G2/M phase of the cell cycle at 10E-6 M for 24 hr in HeLa cells; assay type: functional, Homo sapiens; in short: as §1
HeLa [3] = assay: Effect on cell cycle evaluated as proportion of cells in G2/M phase of the cell cycle at 10E-8 M for 24 hr in HeLa cells; assay type: functional, Homo sapiens; in short: as §1
HeLa [4] = assay: Effect on cell cycle evaluated as proportion of cells in sub-G1 phase of the cell cycle at 10E-7 M for 48 hr in HeLa cells; assay type: functional, Homo sapiens; in short: as §1
HeLa [5] = assay: Effect on cell cycle evaluated as proportion of cells in S phase of the cell cycle at 10E-7 M for 24 hr in HeLa cells; assay type: functional, Homo sapiens; in short: as §1
HeLa [6] = assay: Effect on cell cycle evaluated as proportion of cells in G0/G1 phase of the cell cycle at 10E-8 M for 48 hr in HeLa cells; assay type: functional, Homo sapiens; in short: as §1
HeLa [7] = assay: Effect on cell cycle evaluated as proportion of cells in sub-G1 (apoptic cells) phase of the cell cycle at 10E-6 M for 48 hr in HeLa cells; assay type: functional, Homo sapiens; in short: as §1
HeLa [8] = assay: Effect on cell cycle evaluated as proportion of cells in G0/G1 phase of the cell cycle at 10E-6 M for 48 hr in HeLa cells; assay type: functional, Homo sapiens; in short: as §1
HeLa [9] = assay: Effect on cell cycle evaluated as proportion of cells in G0/G1 phase of the cell cycle at 10E-7 M for 48 hr in HeLa cells; assay type: functional, Homo sapiens; in short: as §1
HeLa [10] = assay: Effect on cell cycle evaluated as proportion of cells in S phase of the cell cycle at 10E-6 M for 48 hr in HeLa cells; assay type: functional, Homo sapiens; in short: as §1
HeLa [11] = assay: Effect on cell cycle evaluated as proportion of cells in G2/M phase of the cell cycle at 10E-7 M for 48 hr in HeLa cells; assay type: functional, Homo sapiens; in short: as §1
HeLa [12] = assay: Effect on cell cycle evaluated as proportion of cells in S phase of the cell cycle at 10E-8 M for 48 hr in HeLa cells; assay type: functional, Homo sapiens; in short: as §1
HeLa [13] = assay: Effect on cell cycle evaluated as proportion of cells in S phase of the cell cycle at 10E-7 M for 48 hr in HeLa cells; assay type: functional, Homo sapiens; in short: as §1
HeLa [14] = assay: Effect on cell cycle evaluated as proportion of cells in G0/G1 phase of the cell cycle at 10E-7 M for 24 hr in HeLa cells; assay type: functional, Homo sapiens; in short: as §1
[15] = Selectivity index is the ratio of IC50 of P-388 cell line to that of HT-29; assay type: functional
HeLa [16] = assay: Effect on cell cycle evaluated as proportion of cells in sub-G1 phase(apoptic cells) of the cell cycle at 10E-8 M for 72 hr in HeLa cells; assay type: functional, Homo sapiens; in short: as §1
HeLa [17] = assay: Effect on cell cycle evaluated as proportion of cells in G2/M phase of the cell cycle at 10E-6 M for 48 hr in HeLa cells; assay type: functional, Homo sapiens; in short: as §1
HeLa [18] = assay: Effect on cell cycle evaluated as proportion of cells in sub-G1 phase (apoptic cells )of the cell cycle at 10E-8 M for 24 hr in HeLa cells; assay type: functional, Homo sapiens; in short: as §1
HeLa [19] = assay: Effect on cell cycle evaluated as proportion of cells in S phase of the cell cycle at 10E-6 M for 72 hr in HeLa cells; assay type: functional, Homo sapiens; in short: as §1
HeLa [20] = assay: Effect on cell cycle evaluated as proportion of cells in G0/G1 phase of the cell cycle at 10E-8 M for 72 hr in HeLa cells; assay type: functional, Homo sapiens; in short: as §1
HeLa [21] = assay: Effect on cell cycle evaluated as proportion of cells in G2/M phase of the cell cycle at 10E-7 M for 24 hr in HeLa cells; assay type: functional, Homo sapiens; in short: as §1
HeLa [22] = assay: Effect on cell cycle evaluated as proportion of cells in G2/M phase of the cell cycle at 10E-8 M for 48 hr in HeLa cells; assay type: functional, Homo sapiens; in short: as §1
HeLa [23] = assay: Effect on cell cycle evaluated as proportion of cells in S phase of the cell cycle at 10E-7 M for 72 hr in HeLa cells; assay type: functional, Homo sapiens; in short: as §1
HeLa [24] = assay: Effect on cell cycle evaluated as proportion of cells in G0/G1 phase of the cell cycle at 10E-7 M for 72 hr in HeLa cells; assay type: functional, Homo sapiens; in short: as §1
HeLa [25] = assay: Effect on cell cycle evaluated as proportion of cells in sub-G1 (apoptic cells) phase of the cell cycle at 10E-6 M for 72 hr in HeLa cells; assay type: functional, Homo sapiens; in short: as §1
HeLa [26] = assay: Effect on cell cycle evaluated as proportion of cells in G2/M phase of the cell cycle at 10E-7 M for 72 hr in HeLa cells; assay type: functional, Homo sapiens; in short: as §1
HT-29 = assay: In vitro cytotoxicity against HT-29 (human colon carcinoma) cell line.; assay type: functional, cell-based; conditions: Homo sapiens, HT-29
HeLa [27] = assay: Effect on cell cycle evaluated as proportion of cells in sub-G1 phase (apoptic cells)of the cell cycle at 10E-8 M for 48 hr in HeLa cells; assay type: functional, Homo sapiens; in short: as §1
HeLa [28] = assay: Effect on cell cycle evaluated as proportion of cells in sub-G1 phase (apoptic cells) of the cell cycle at 10E-7 M for 24 hr in HeLa cells; assay type: functional, Homo sapiens; in short: as §1
HeLa [29] = assay: Effect on cell cycle evaluated as proportion of cells in G0/G1 phase of the cell cycle at 10E-6 M for 72 hr in HeLa cells; assay type: functional, Homo sapiens; in short: as §1
HeLa [30] = assay: Effect on cell cycle evaluated as proportion of cells in sub-G1 phase (apoptic cells) of the cell cycle at 10E-6 M for 24 hr in HeLa cells; assay type: functional, Homo sapiens; in short: as §1
HeLa [31] = assay: Effect on cell cycle evaluated as proportion of cells in S phase of the cell cycle at 10E-6 M for 24 hr in HeLa cells; assay type: functional, Homo sapiens; in short: as §1
HeLa [32] = assay: Effect on cell cycle evaluated as proportion of cells in S phase of the cell cycle at 10E-8 M for 72 hr in HeLa cells; assay type: functional, Homo sapiens; in short: as §1
HeLa [33] = assay: Effect on cell cycle evaluated as proportion of cells in G0/G1 phase of the cell cycle at 10E-8 M for 24 hr in HeLa cells; assay type: functional, Homo sapiens; in short: as §1
HeLa [34] = assay: Effect on cell cycle evaluated as proportion of cells in S phase of the cell cycle at 10E-8 M for 24 hr in HeLa cells; assay type: functional, Homo sapiens; in short: as §1
HeLa [35] = assay: Effect on cell cycle evaluated as proportion of cells in G0/G1 phase of the cell cycle at 10E-6 M for 24 hr in HeLa cells; assay type: functional, Homo sapiens; in short: as §1
HeLa [36] = assay: Effect on cell cycle evaluated as proportion of cells in G2/M phase of the cell cycle at 10E-6 M for 72 hr in HeLa cells; assay type: functional, Homo sapiens; in short: as §1
HeLa [37] = assay: Effect on cell cycle evaluated as proportion of cells in sub-G1 (apoptic cells) phase of the cell cycle at 10E-7 M for 72 hr in HeLa cells; assay type: functional, Homo sapiens; in short: as §1

For COc1cc([C@@H]2c3cc4c(cc3[C@H](O)[C@H]3COC(=O)[C@H]23)OCO4)cc(OC)c1OC [PODOFILOX], the Activity (HeLa [1]) was 0.2%, the Activity (HeLa [2]) was 92.1% and the Activity (HeLa [3]) was 71.7%. For the same compound, the Activity (HeLa [4]) was 59%, the Activity (HeLa [5]) was 4.5% and the Activity (HeLa [6]) was 16.1%. It also gave an Activity (HeLa [7]) of 62.3%, an Activity (HeLa [8]) of 9.7% and an Activity (HeLa [9]) of 11%. The Activity (HeLa [10]) was 10%, the Activity (HeLa [11]) was 19.5% and the Activity (HeLa [12]) was 9.7%. It also gave an Activity (HeLa [13]) of 10.5%, an Activity (HeLa [14]) of 2.2% and a Selectivity index [15] of 0.5. It also gave an Activity (HeLa [16]) of 81.8%, an Activity (HeLa [17]) of 18% and an Activity (HeLa [18]) of 1.4%. It also gave an Activity (HeLa [19]) of 3.4%, an Activity (HeLa [20]) of 13.9% and an Activity (HeLa [21]) of 91.7%. It also gave an Activity (HeLa [22]) of 5.8%, an Activity (HeLa [23]) of 2.5% and an Activity (HeLa [24]) of 9.2%. It also gave an Activity (HeLa [25]) of 89.3%, an Activity (HeLa [26]) of 0.2% and an IC50 (HT-29) of 24 nM. For the same compound, the Activity (HeLa [27]) was 68.4%, the Activity (HeLa [28]) was 1.6% and the Activity (HeLa [29]) was 7.1%. For the same compound, the Activity (HeLa [30]) was 1.5%, the Activity (HeLa [31]) was 4.2% and the Activity (HeLa [32]) was 4.1%. For the same compound, the Activity (HeLa [33]) was 22.6%, the Activity (HeLa [34]) was 4.3% and the Activity (HeLa [35]) was 2.2%. The Activity (HeLa [36]) was 0.2% and the Activity (HeLa [37]) was 88.1%.
